Data as given in ChEMBL document CHEMBL5696442, “Discovery of type II inhibitors of TGFβ-activated kinase 1 (TAK1) and mitogen-activated protein kinase kinase kinase kinase 2 (MAP4K2)” (J Med Chem, 2015).
Calls of active or inactive are those of the source. The rule behind the calls is not given here.

Columns and labels:
[1] = biological target: Ribosomal protein S6 kinase alpha-3 (Homo sapiens) (UniProt P51812); experiment: Inhibition of RSK2 domain1 ACT labeling site harbouring LTDFGLSKESIDHEKK in human Huh-7 cell lysate at 1 uM by KiNativ Profiling analysis relative to control; format: subcellular
Ribosomal protein S6 kinase alpha-3 (Homo sapiens), sequence (P51812 whole entry, the tested form may be a part): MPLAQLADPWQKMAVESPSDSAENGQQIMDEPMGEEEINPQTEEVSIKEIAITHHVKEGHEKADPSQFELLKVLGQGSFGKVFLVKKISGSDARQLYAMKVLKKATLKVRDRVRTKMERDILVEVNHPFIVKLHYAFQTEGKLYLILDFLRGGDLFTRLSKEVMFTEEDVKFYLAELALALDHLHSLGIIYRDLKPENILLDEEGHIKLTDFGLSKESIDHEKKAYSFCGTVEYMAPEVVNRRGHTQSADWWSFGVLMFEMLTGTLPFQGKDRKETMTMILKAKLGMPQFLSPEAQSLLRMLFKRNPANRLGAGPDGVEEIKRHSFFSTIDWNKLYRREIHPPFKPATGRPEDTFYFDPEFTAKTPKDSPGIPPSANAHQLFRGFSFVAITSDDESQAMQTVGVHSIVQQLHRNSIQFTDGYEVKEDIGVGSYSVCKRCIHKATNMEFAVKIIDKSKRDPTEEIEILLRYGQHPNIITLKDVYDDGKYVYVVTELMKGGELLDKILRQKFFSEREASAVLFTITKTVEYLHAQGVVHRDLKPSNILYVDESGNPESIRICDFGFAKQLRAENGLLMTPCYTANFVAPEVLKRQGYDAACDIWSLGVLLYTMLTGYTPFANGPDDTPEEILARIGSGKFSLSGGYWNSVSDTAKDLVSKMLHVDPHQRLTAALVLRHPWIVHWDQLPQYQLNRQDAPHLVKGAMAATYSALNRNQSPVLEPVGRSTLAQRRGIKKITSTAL

[2] = biological target: Ribosomal protein S6 kinase alpha-3 (Homo sapiens) (UniProt P51812); experiment: Inhibition of RSK2 domain1 ACT labeling site in human A-375 cells at 5 uM by KiNativ Profiling analysis relative to control; format: cell-based
Method in brief: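 Live A375 melanoma cells treated with compound at 5 or 0.5 μM, then lysed. Lysate kinases were labeled with a lysine-reactive ATP or ADP-biotin probe. Inhibition was read as protection of labeling sites from the probe.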

[3] = biological target: T1, Scaffold protein ILK (Homo sapiens) (UniProt Q13418); experiment: Inhibition of ILK Protein Kinase Domain in human A-375 cells at 0.5 uM by KiNativ Profiling analysis relative to control; format: cell-based
T1 sequence (whole entry): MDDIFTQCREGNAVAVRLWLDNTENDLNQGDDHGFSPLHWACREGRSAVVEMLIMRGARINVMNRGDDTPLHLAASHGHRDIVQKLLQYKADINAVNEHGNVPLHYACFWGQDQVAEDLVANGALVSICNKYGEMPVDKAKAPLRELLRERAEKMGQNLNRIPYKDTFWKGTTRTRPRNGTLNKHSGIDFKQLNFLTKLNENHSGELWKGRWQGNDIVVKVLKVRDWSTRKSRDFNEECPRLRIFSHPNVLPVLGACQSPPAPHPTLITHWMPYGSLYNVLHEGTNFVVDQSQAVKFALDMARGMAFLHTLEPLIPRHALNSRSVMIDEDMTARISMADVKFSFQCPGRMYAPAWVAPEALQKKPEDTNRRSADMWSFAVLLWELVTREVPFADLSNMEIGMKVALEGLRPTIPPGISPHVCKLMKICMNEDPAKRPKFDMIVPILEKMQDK

[4] = biological target: T2, Mitogen-activated protein kinase kinase kinase 6 (Homo sapiens) (UniProt O95382); experiment: Inhibition of MAP3K6 Lys1 labeling site harbouring IAIKEIPER in human A-375 cells at 0.05 uM by KiNativ Profiling analysis relative to control; format: cell-based
T2 sequence (whole entry): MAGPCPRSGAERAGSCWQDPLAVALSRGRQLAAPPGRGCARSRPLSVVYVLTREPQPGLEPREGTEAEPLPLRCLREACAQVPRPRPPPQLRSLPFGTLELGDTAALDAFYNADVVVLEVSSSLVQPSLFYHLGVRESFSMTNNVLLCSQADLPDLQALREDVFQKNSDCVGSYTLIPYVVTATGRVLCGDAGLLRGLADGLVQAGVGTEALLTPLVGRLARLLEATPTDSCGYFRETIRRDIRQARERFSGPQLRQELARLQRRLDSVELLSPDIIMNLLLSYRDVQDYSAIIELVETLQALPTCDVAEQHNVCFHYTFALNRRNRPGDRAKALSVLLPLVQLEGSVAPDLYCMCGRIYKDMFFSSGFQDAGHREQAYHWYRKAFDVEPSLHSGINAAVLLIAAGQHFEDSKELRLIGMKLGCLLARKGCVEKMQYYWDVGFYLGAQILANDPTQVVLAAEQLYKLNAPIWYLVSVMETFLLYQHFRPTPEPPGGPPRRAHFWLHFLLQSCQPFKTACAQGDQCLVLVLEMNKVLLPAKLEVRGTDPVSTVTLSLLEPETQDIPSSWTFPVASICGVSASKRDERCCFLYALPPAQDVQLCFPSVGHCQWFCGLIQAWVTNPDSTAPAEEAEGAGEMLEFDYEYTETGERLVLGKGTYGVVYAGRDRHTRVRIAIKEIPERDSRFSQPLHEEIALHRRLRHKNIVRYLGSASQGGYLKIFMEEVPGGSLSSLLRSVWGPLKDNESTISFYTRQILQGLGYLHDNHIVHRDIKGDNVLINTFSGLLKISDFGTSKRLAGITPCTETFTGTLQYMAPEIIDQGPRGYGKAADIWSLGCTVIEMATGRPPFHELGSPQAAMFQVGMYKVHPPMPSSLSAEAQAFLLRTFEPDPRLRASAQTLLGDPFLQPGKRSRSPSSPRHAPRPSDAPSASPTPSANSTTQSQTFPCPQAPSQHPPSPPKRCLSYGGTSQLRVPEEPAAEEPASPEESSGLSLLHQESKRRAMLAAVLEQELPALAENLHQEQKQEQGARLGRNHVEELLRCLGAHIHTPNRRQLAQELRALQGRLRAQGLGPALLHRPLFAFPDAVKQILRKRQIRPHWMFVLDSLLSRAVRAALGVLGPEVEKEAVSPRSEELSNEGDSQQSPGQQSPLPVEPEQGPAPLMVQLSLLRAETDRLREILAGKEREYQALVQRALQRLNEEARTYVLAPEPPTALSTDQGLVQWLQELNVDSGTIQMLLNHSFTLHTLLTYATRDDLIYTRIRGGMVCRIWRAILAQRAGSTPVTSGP

[5] = biological target: Serine/threonine-protein kinase 36 (Homo sapiens) (UniProt Q9NRP7); experiment: Inhibition of STK36 (unknown origin) at 10 uM by Ambit Kinomescan binding assay relative to control; values are per cent of control
Serine/threonine-protein kinase 36 (Homo sapiens), sequence (Q9NRP7 whole entry, canonical isoform): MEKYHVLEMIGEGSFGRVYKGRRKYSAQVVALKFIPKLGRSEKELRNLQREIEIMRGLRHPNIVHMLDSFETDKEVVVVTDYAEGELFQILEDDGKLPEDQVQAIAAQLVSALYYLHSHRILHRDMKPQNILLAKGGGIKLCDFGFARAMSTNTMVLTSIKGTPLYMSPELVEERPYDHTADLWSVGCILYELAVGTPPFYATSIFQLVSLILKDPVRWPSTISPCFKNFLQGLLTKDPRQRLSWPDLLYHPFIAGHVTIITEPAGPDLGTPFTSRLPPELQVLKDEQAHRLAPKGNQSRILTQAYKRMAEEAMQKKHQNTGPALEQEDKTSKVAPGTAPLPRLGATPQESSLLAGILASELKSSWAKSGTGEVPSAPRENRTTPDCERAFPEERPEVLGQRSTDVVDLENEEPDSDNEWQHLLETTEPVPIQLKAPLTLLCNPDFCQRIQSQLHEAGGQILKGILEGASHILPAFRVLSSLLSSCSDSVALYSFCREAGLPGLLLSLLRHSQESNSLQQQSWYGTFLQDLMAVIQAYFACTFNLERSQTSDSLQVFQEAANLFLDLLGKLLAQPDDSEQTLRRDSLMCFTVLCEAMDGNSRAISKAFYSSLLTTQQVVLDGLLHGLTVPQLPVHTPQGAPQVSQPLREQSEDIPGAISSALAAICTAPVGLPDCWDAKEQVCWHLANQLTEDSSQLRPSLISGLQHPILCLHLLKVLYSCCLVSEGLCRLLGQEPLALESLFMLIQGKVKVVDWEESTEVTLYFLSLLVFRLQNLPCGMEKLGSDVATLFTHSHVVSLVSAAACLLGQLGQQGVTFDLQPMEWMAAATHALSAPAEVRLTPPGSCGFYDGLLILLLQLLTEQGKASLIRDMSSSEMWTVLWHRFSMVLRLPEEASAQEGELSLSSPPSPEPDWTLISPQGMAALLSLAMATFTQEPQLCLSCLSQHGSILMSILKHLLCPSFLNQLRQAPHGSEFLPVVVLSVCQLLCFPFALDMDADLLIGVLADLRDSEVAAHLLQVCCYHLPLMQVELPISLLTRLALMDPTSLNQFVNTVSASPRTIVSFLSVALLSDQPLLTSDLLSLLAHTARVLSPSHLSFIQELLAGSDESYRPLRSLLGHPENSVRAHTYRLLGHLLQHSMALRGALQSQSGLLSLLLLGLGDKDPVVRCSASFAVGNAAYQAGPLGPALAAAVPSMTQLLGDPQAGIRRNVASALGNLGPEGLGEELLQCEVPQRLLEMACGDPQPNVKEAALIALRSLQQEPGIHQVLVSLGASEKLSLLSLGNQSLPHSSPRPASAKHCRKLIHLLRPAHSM

[6] = biological target: Casein kinase I isoform gamma-1 (Homo sapiens) (UniProt Q9HCP0); experiment: Inhibition of CSNK1G1 (unknown origin) at 10 uM by Ambit Kinomescan binding assay
Casein kinase I isoform gamma-1 (Homo sapiens), sequence (Q9HCP0 whole entry, looked up, canonical isoform): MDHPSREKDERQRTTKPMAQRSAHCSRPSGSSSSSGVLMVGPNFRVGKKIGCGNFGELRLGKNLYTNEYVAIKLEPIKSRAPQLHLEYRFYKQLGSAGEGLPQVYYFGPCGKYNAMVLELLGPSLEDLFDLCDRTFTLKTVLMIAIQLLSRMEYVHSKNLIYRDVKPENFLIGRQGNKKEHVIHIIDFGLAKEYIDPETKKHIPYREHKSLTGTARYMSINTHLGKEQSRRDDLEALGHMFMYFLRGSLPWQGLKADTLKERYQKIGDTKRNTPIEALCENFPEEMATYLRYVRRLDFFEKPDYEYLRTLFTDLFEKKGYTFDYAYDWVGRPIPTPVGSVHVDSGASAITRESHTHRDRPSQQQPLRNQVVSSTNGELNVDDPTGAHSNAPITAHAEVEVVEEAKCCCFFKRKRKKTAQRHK

[7] = biological target: Tyrosine-protein kinase CSK (Homo sapiens, UniProt P41240); experiment: Inhibition of CSK ACT labeling site harbouring VSDFGLTKEASSTQDTGKLPVK in human Huh-7 cells at 1 uM by KiNativ Profiling analysis relative to control; format: cell-based
Tyrosine-protein kinase CSK, sequence (P41240 2-450 limits assumed): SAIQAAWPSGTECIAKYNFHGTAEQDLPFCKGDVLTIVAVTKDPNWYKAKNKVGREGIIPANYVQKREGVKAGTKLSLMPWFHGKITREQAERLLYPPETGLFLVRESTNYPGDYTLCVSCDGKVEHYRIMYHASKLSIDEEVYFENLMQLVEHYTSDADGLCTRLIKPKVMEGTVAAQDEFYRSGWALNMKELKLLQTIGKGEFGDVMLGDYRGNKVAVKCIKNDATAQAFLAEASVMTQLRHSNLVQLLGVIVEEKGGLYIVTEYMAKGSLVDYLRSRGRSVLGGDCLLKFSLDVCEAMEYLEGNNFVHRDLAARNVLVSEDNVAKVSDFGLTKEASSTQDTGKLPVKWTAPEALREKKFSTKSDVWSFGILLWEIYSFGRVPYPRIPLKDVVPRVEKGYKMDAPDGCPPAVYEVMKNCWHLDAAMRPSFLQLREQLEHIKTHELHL

[8] = biological target: Ribosomal protein S6 kinase alpha-1 (Homo sapiens) (UniProt Q15418); experiment: Inhibition of RSK1 Domain 1 ACT labeling site in human Huh-7 cells at 10 uM by KiNativ Profiling analysis relative to control; format: cell-based
Ribosomal protein S6 kinase alpha-1 (Homo sapiens), sequence (Q15418 whole entry, the tested form may be a part): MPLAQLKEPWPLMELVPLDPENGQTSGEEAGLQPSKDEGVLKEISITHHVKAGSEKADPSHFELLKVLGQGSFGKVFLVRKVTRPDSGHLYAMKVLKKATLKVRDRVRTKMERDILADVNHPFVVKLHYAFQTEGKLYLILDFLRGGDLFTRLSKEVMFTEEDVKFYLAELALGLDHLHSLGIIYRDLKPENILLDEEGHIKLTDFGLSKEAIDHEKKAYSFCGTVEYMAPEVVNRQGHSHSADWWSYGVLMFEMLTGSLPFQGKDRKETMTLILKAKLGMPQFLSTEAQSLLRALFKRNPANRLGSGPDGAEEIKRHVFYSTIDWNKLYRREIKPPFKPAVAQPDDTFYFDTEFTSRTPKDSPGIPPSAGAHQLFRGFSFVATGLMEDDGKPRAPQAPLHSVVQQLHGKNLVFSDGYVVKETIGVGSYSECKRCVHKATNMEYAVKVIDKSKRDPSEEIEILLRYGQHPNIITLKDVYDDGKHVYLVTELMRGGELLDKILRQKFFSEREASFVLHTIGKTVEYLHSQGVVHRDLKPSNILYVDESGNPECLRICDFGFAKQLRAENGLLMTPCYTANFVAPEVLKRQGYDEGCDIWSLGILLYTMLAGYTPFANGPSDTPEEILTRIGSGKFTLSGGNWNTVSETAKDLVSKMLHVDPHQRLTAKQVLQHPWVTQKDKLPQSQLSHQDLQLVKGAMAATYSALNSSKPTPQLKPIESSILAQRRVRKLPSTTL

[9] = biological target: Mitogen-activated protein kinase 7 (Homo sapiens) (UniProt Q13164); experiment: Inhibition of Erk5 K2 labeling site in human Huh-7 cells at 10 uM by KiNativ Profiling analysis relative to control; format: cell-based
Mitogen-activated protein kinase 7 (Homo sapiens), sequence (Q13164 2-816 limits assumed): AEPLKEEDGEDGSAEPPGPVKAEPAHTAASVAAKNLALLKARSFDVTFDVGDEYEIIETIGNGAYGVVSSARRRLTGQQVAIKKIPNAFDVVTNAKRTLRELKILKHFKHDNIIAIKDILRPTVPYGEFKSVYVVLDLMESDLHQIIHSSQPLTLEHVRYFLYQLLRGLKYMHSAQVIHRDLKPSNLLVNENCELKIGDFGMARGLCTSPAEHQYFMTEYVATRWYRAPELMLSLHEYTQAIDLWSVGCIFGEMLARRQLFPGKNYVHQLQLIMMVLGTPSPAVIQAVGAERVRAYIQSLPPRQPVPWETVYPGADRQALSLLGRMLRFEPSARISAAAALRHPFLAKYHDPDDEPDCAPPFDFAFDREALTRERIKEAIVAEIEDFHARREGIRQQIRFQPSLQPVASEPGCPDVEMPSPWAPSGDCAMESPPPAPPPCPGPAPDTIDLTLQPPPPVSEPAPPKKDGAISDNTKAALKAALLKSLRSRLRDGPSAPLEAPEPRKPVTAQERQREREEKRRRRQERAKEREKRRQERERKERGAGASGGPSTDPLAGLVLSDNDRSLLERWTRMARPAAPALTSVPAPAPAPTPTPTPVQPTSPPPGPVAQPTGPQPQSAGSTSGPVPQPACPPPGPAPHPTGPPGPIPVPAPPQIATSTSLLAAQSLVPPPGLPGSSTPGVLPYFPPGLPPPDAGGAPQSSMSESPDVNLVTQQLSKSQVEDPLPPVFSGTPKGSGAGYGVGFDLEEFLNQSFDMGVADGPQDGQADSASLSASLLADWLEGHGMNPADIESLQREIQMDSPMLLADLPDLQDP

Question: For `CNc1cc(Oc2cc(C(=O)Nc3cc(N4CCN(C)CC4)cc(C(F)(F)F)c3)ccc2C)ncn1`, which inhibition [1] is on record?
Answer: The inhibition was -2.2%.

Question: Which inhibition [2] does the source give for `CCN1CCN(Cc2ccc(NC(=O)c3ccc(C)c(/C=C/c4cnc5[nH]ccc5c4OC)c3)cc2C(F)(F)F)CC1` here?
Answer: The inhibition was 17.8%.

Question: `CCN1CCN(Cc2ccc(NC(=O)c3ccc(C)c(Oc4ccnc5[nH]ccc45)c3)cc2C(F)(F)F)CC1` was tested. Which inhibition [3] did it give?
Answer: The inhibition was 1.9%.

Question: And the inhibition [4]?
Answer: The inhibition was 10.8%.

Question: What about the residual activity [5] of the same compound?
Answer: Its residual activity is 0.2%.

Question: What about the inhibition [6] of the same compound?
Answer: The inhibition was “inactive”.

Question: What about the inhibition [7] of the same compound?
Answer: The inhibition was 2.4%.

Question: What about the inhibition [8] of the same compound?
Answer: The inhibition was 3.4%.

Question: And the inhibition [9]?
Answer: The inhibition was 12.4%.
